Measurements reported in ChEMBL document CHEMBL6103596, “Design, Synthesis, and Biological Evaluation of BODIPY-Caged Resiquimod as a Dual-Acting Phototherapeutic” (J Med Chem, 2025).
Active and inactive are the calls of the source. The calls are words filed in the database; no cut-off is given here.

Legend:
[1] = Phototoxicity in human A549 cells assessed as cell viability at 10 uM under 530 ot 650nm 30 mW LED light irradiation and measured after 72 hrs by CCK-8 method relative to control; assay type: functional; conditions: A549, light or radiation study, read-out: Activity
Procedure, shortened: (§1)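 A549, HaCaT and HeLa cells seeded at 2 × 10^3 cells/well in phenol red-free DMEM with 10% FBS. After 24 h, medium replaced with 1% DMSO containing 10 μM compound. After 90 min, one plate kept dark and one exposed to 530 or 650 nm LED (30 mW) for 15 min. Plates incubated 72 h, then CCK-8 read at 450 nm. Viability taken relative to dark control. Triplicates (HaCaT six).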

AD293 [2] = assay: Effect on morphological changes in human AD293 cells stable expressing TLR7 at 10 uM pretreated with N-Acetylcysteine for 30 mins followed by compound addition and measured after 30 mins under LED light irradiation at 650 nm by microscopic analysis; assay type: functional, cell-based
Procedure, shortened: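 TLR7-stable AD293 cells seeded at 20,000/well. After 24 h, medium switched to Opti-MEM. 1 h later, 10 mM N-acetyl-cysteine added. 30 min after that, cells given 10 μM compound and exposed to 650 nm LED for 30 min, or shielded from light as control. Cells observed by microscope 24 h after drug treatment.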

[3] = Dark toxicity in human HeLa cells assessed as cell viability at 10 uM under dark condition and measured after 72 hrs by CCK-8 method relative to control; assay type: cell-based; conditions: read-out: Activity; procedure, shortened: as §1
[4] = target: T1, Toll-like receptor 7 (Homo sapiens) (UniProt Q9NYK1); assay: Activation of TLR7 in human AD293 cells assessed as IkappaB-alpha degradation at 10 uM preincubated with NAC followed by compound addition and measured after 30 mins under 650nm red light irradiation by Western blot analysis; assay type: cell-based; conditions: filed as activator
T1 sequence (whole entry): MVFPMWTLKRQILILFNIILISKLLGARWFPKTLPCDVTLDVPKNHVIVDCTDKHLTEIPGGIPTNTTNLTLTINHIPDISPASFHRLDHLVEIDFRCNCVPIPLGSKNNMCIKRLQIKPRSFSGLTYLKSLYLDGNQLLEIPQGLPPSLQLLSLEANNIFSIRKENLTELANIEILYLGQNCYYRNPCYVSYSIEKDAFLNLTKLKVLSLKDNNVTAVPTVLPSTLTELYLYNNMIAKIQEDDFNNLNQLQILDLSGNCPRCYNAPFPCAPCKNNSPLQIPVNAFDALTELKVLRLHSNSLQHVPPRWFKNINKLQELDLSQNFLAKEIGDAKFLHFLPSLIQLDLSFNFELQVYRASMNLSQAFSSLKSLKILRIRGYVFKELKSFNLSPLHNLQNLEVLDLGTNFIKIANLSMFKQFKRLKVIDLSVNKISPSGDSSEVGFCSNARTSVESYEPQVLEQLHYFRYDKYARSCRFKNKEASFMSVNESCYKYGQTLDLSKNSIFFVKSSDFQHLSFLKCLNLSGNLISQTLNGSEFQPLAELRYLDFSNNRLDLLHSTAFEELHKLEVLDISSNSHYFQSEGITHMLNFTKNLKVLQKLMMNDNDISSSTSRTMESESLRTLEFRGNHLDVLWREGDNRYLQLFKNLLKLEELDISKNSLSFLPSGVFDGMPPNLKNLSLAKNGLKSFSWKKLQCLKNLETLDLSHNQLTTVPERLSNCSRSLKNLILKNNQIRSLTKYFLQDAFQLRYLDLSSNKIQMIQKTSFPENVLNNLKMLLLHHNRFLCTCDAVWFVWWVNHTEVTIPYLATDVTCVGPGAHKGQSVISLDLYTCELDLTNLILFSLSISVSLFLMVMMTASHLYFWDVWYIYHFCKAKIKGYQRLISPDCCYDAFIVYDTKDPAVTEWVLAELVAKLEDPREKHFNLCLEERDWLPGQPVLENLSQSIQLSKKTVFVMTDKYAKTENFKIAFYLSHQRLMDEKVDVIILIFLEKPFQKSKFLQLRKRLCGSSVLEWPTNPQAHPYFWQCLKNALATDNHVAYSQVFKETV
Procedure, shortened: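 Stable TLR7-expressing AD293 line made by TLR7 plasmid transfection and hygromycin B selection (250 μg/mL, 10 days). Cells pretreated with N-acetyl-cysteine, then given 10 μM compound, with or without 30 min 650 nm red-light irradiation. Lysates run on 10% SDS-PAGE and blotted to PVDF. Total IκB probed (1:1000) with GAPDH loading control, ECL detection. Means of three experiments.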

AD293 [5] = assay: Effect on morphological changes in human AD293 cells at 10 uM; assay type: functional, cell-based
Procedure, shortened: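 AD293 cells treated with 10 μM compound, followed by LED irradiation or kept unirradiated, then morphology examined by microscopy.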

[6] = Dark toxicity in human A549 cells assessed as cell viability at 10 uM under dark condition and measured after 72 hrs by CCK-8 method relative to control; assay type: cell-based; conditions: read-out: Activity; procedure, shortened: as §1
[7] = Dark toxicity in human HaCaT cells assessed as cell viability at 10 uM under dark condition and measured after 72 hrs by CCK-8 method relative to control; assay type: cell-based; conditions: read-out: Activity; procedure, shortened: as §1
AD293 [8] = assay: Cytotoxicity against human AD293 cells assessed as cell viability at 0.1 to 10 uM incubated for 24 hrs by MTT assay; assay type: toxicity, cell-based; conditions: ad293, 24 h, dose 0.1-10 µM
Procedure, shortened: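 AD293 cells seeded at 4 × 10^4 cells/well in DMEM with 10% FBS. Next day, compound (100 nM, 1 μM, 10 μM) or vehicle added in serum-free DMEM for 24 h, no irradiation. MTT (5 mg/mL reagent) added for 3 h at 37 °C, formazan dissolved in DMSO, absorbance read at 590 nm. Triplicate wells, four independent experiments.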

[9] = Photosensitizing ability of the compound assessed as singlet oxygen quantum yield under 600nm monochromatic light irradiation by DPBF based assay relative to control; assay type: functional
Procedure, shortened: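 Singlet oxygen generation followed by the decrease in DPBF absorbance under irradiation. DPBF (20–25 μm) used at 5–10-fold excess over compound (2.5–5 μm).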

[10] = Photorelease activity of the compound in CH3CN assessed as retention time under 532nm laser light by HPLC analysis; assay type: physicochemical
[11] = Photophysical property of the compound assessed as fluorescence quantum yield; assay type: physicochemical
[12] = Thermal stability of compound in DMSO-d6 at 37.5 degree C measured before 24 hrs by 1H NMR spectroscopy analysis; assay type: physicochemical
Procedure, shortened: (§2)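 Compound in DMSO-d6 followed by 1H NMR. Degradation taken from the intensity of three signals (one resiquimod, one BODIPY, and the linkage NH), each relative to the DMSO-d6 internal standard, and the three averaged.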

[13] = Thermal stability of compound in DMSO-d6 at 37.5 degree C measured after 2 days by 1H NMR spectroscopy analysis relative to control; assay type: physicochemical; conditions: 48 h; time 2 day; procedure, shortened: as §2
[14] = Photorelease activity of the compound in CH3CN at 532nm laser light measured upto 60 mins under argon condition by HPLC analysis relative to control; assay type: ADME; parameters: dose or concentration left out as unconfirmed; conditions: 1 h
[15] = Thermal stability of compound in DMSO-d6 at 37.5 degree C measured after 3 days by 1H NMR spectroscopy analysis relative to control; assay type: physicochemical; conditions: 72 h; time 3 day; procedure, shortened: as §2
[16] = Photorelease activity of the compound in aqueous medium at 30 uM measured after 1 hr under dark condition by UV-vis spectroscopy analysis; assay type: ADME; conditions: buffer
[17] = Photorelease activity of the compound in DMSO-d6 measured after 1 hr under 532nm YAG laser radiation by 1H NMR spectroscopy analysis relative to control; assay type: ADME
[18] = Phototoxicity in human HaCaT cells assessed as cell viability at 10 uM under 530 ot 650nm 30 mW LED light irradiation and measured after 72 hrs by CCK-8 method relative to control; assay type: functional; conditions: light or radiation study, read-out: Activity; procedure, shortened: as §1
[19] = Thermal stability of compound in DMSO-d6 at 37.5 degree C measured after 1 day by 1H NMR spectroscopy analysis relative to control; assay type: physicochemical; conditions: 24 h; procedure, shortened: as §2
[20] = Photorelease activity of the compound in CH3CN at 532nm laser light measured upto 60 mins under air condition by HPLC analysis relative to control; assay type: ADME; parameters: dose or concentration left out as unconfirmed; conditions: 1 h
[21] = Photorelease activity of the compound in aqueous medium assessed as reduction in lamda maximum at 30 uM measured after 1 hr under 525 nm LED light radiation by UV-vis spectroscopy analysis; assay type: ADME; conditions: buffer
[22] = Phototoxicity in human HeLa cells assessed as cell viability at 10 uM under 530 ot 650nm 30 mW LED light irradiation and measured after 72 hrs by CCK-8 method relative to control; assay type: functional; conditions: light or radiation study, read-out: Activity; procedure, shortened: as §1
[23] = Photorelease activity of the compound in DMSO-d6 measured after 10 hrs under 660nm 400mW LED light by 1H NMR spectroscopy analysis relative to control; assay type: ADME
[24] = Photorelease activity of the compound in aqueous solution at 30 uM measured upto 200 mins under 660nm 400mW LED light by UV-vis spectroscopy analysis; conditions: buffer, 3.333 h
[25] = Photorelease activity of the compound in aqueous solution at 30 uM measured upto 200 mins under dark condition by 1H NMR spectroscopy analysis; assay type: ADME; conditions: buffer, 3.333 h
[26] = Drug uptake in human AD293 cells assessed as increase in red fluorescence at 10 uM measured after 40 mins by fluorescence imaging based analysis; assay type: ADME, cell-based; conditions: ad293, 40 min
RAW264.7 [27] = assay: Effect on iNOS mRNA expression in mouse RAW264.7 cells at 100 nM preincubated with NAC followed by compound addition and measured after 30 mins under 650nm LED light irradiation by real-time PCR analysis; assay type: functional, cell-based
Procedure, shortened: (§3)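 RAW264.7 cells seeded at 0.3 million per 35 mm dish. Next day, pretreated with 10 mM N-acetyl-cysteine for 30 min, then given 100 nM compound and 650 nm LED light for 30 min. Total RNA taken 24 h later and reverse transcribed with random primers. SYBR real-time PCR run for 40 cycles (95/60/72 °C). Quantities calculated by the Ct method. Results given as fold change, means ± SD.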

[28] = Induction of superoxide anion radical assessed as DMPO-O2 radical adduct formation under dark condition measured after 10 mins by ESR spectra analysis; assay type: functional
Procedure, shortened: (§4)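 ESR spectra recorded with DMPO as spin trap to detect superoxide and/or hydroxyl radical adducts, before and after 10 min irradiation of compound.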

[29] = Drug uptake in human A549 cells assessed as increase in intracellular fluorescence at 1 uM measured after 40 mins by confocal microscopic analysis; assay type: ADME, cell-based; conditions: a549, 40 min
Procedure, shortened: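 A549 cells treated with 1 μM compound. Intracellular fluorescence imaged by confocal microscopy (640 nm laser excitation, 650–750 nm band-pass) at 0 and 40 min after treatment.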

[30] = Induction of superoxide anion radical assessed as DMPO-O2 radical adduct formation under light irradiation measured after 10 mins by ESR spectra analysis; assay type: functional; procedure, shortened: as §4
[31] = Induction of hydroxyl radical assessed as DMPO-OH radical adduct formation under dark condition measured after 10 mins by ESR spectra analysis; assay type: functional; procedure, shortened: as §4
RAW264.7 [32] = assay: Effect on TNF-alpha mRNA expression in mouse RAW264.7 cells at 100 nM preincubated with NAC followed by compound addition and measured after 30 mins under 650nm LED light irradiation by real-time PCR analysis; assay type: functional, cell-based; procedure, shortened: as §3
[33] = Induction of hydroxyl radical assessed as DMPO-OH radical adduct formation under light irradiation measured after 10 mins by ESR spectra analysis; assay type: functional; procedure, shortened: as §4

Compound	Activity (AD293 [2])	viability at 72 h, 10 µM [3]	Activity [4]	Activity (AD293 [5])	viability at 72 h, 10 µM [6]	viability at 72 h, 10 µM [7]	Activity (AD293 [8])	Activity [9]	Retention_time [10]	Activity [11]	Activity [12]	Activity [13]	Activity [15]	Activity [19]	other results
CCOCc1nc2c(N)nc3ccccc3c2n1CC(C)(C)O [RESIQUIMOD]	inactive	4%	Active	inactive	19%	32%	–	–	–	–	–	–	–	–	viability at 10 µM [1]: 21%
CC1=CC(C)=[N+]2C1=C(CO)c1c(C)cc(C)n1[B-]2(F)F	–	–	–	–	–	–	Toxic	7%	4.15 min	0.835	–	–	–	–	–
COCCOCCOCCOc1ccc(/C=C/C2=[N+]3C(=C(CO)c4c(C)cc(/C=C/c5ccc(OCCOCCOCCOC)cc5)n4[B-]3(F)F)C(C)=C2)cc1	–	–	–	–	–	–	Non-toxic	0.37%	–	0.554	–	–	–	–	–
CCOCc1nc2c(NC(=O)OCC3=C4C(C)=CC(C)=[N+]4[B-](F)(F)n4c(C)cc(C)c43)nc3ccccc3c2n1CC(C)(C)O	–	2%	Active	–	19%	6%	Toxic	3.2%	6.8 min	0.809	Not_active	22%	31%	12%	Activity [14]: ~ 77%; Activity [16]: Not_active; Activity [17]: 100%; viability at 10 µM [18]: 88%; Activity [20]: ~ 68%; Activity [21]: Active; viability at 10 µM [22]: 54%
CCOCc1nc2c(NC(=O)OCC3=C4C(C)=CC(/C=C/c5ccc(OCCOCCOCCOC)cc5)=[N+]4[B-](F)(F)n4c(/C=C/c5ccc(OCCOCCOCCOC)cc5)cc(C)c43)nc3ccccc3c2n1CC(C)(C)O	–	–	–	–	–	–	Non-toxic	0.33%	–	0.482	Not_active	11%	15%	7%	Activity [23]: ~ 90%; Activity [24]: Active; Activity [25]: Not_active
COCCOCCOCCOc1ccc(/C=C/C2=[N+]3C(=C(CO)c4c(C)cc(/C=C/c5ccc(OCCOCCOCCOC)cc5)n4[B-]3(C)C)C(C)=C2)cc1	Active; Showed Greater Effect Than Compound 3C	–	–	inactive	–	–	Non-toxic	2.2%	–	–	–	–	–	–	Drug uptake [26]: Active; Activity (RAW264.7 [27]): inactive; Activity [28]: inactive; Drug uptake [29]: Active; Activity [30]: inactive; Activity [31]: inactive; Activity (RAW264.7 [32]): inactive; Activity [33]: inactive
